Assay results: ChEMBL document CHEMBL1671655, “Anidulafungin is fungicidal and exerts a variety of postantifungal effects against Candida albicans, C. glabrata, C. parapsilosis, and C. krusei isolates” (2009)
Converted amounts (≈) assume the structure as drawn. The source made the active and inactive calls. The rule behind the calls is not given here. Starred links: 1 amine or outer side, 2 acyl side, 3 side chain; linkers in the order of their positions; H or OH if unused. Positions of bridges follow the written chain, without caps; N, C: chain ends. Non-standard residues stand in square brackets, D forms with d. Residues, ends and D or L forms follow the SMILES beside them. *: point of attachment. pTerphenylCO(4''-OnC5H11) = CCCCCOc1ccc(-c2ccc(-c3ccc(C(=O)*)cc3)cc2)cc1; Orn(4R-OH,5R-OH) = O=C([C@H](C[C@@H](O)[C@@H](O)N[*:3])N[*:1])[*:2]; hTyr(3S-OH,4S-OH) = N[C@H](C(=O)O)[C@H](O)[C@@H](O)c1ccc(O)cc1; Pro(3S-OH,4S-Me) = C[C@H]1CN[C@H](C(=O)O)[C@H]1O; Hyp = O=C(O)[C@@H]1C[C@@H](O)CN1

Experiments:
Candida albicans [1] = assay: Antifungal activity against Candida albicans isolate 2 by CLSI M27-A3 broth microdilution method; type: functional
In short: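 CLSI M27-A3 broth microdilution in RPMI 1640 buffered to pH 7.0 with MOPS. Starting inoculum 0.5 x 10^3 to 2.5 x 10^3 cells/ml, incubated at 35°C. MIC read as the lowest concentration giving >50% growth reduction versus control. Each isolate tested on at least three occasions.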

Candida parapsilosis [2] = assay: Increase in susceptibility to SDS in Candida parapsilosis isolate 1 assessed as cell wall damage at MIC after 1 hr relative to control; type: functional, organism-based
In short: (§1)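 Cells recovered 8 h after a 1-h drug exposure were grown in YPD with 1% glucose to exponential phase and adjusted to OD599 0.1. Undiluted culture and 10-fold serial dilutions were spotted onto YPD plates containing SDS (0.01 to 0.04%), then incubated 72 h at 30°C. Growth compared with unexposed control cells; triplicate.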

Candida parapsilosis [3] = assay: Fungicidal activity against Candida parapsilosis isolate 1 assessed as log reduction in bacterial count at MIC after drug exposure for 1 hr followed by washout measured after 48 hrs in the absence of drug by PAFE study; type: functional; settings: Lodderomyces parapsilosis
In short: (§2)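 Inoculum about 1 x 10^5 to 5 x 10^5 CFU/ml in RPMI 1640 (MOPS, pH 7.0) with drug, shaken at 35°C for 1 h. Cells were then washed and centrifuged at 1,400 x g for 10 min (3 cycles) and resuspended in warm drug-free RPMI. Samples plated on SDA at 0, 2, 4, 8, 12, 24 and 48 h; CFU counted after 48 h at 35°C. Run twice per isolate; means.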

Candida albicans [4] = assay: Antifungal activity against Candida albicans isolate 1 assessed as time period for bacterial growth inhibition at 16 times MIC after 1 hr drug exposure; type: functional
In short: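 Inoculum of about 1 x 10^5 to 5 x 10^5 CFU/ml in MOPS-buffered RPMI (pH 7.0), shaken at 35°C and exposed to drug for 1 h. Cells then washed and centrifuged three times and resuspended in drug-free warm RPMI. Samples plated on SDA at 0, 2, 4, 8, 12, 24 and 48 h, with CFU counted after 48 h at 35°C. Run twice per isolate; values are means.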

Candida parapsilosis [5] = assay: Increase in susceptibility to calcofluor white in Candida parapsilosis isolate 1 assessed as cell wall damage at 16 times MIC after 1 hr relative to control; type: functional, organism-based
In short: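 Candida given a 1-h anidulafungin pulse in MOPS-buffered RPMI 1640 (pH 7.0) at 35°C, washed three times by centrifugation, and regrown drug-free. Cells collected 8 h later, grown in YPD with 1% glucose to exponential phase, and set to OD599 0.1. Undiluted culture and 10-fold dilutions (4 µl) spotted on YPD plates with calcofluor white, then 30°C for 72 h. Triplicate; compared with no-drug cells.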

Nakaseomyces glabratus [6] = assay: Fungicidal activity against Candida glabrata isolate 1 assessed as log reduction in bacterial count at MIC after 48 hrs by time-kill analysis; type: functional; settings: isolate 1, 48 h
In short: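 Isolates subcultured twice on SDA, suspended to 0.5 McFarland, giving ~1 x 10^5 to 5 x 10^5 CFU/ml in MOPS-buffered RPMI 1640 (pH 7.0) with or without drug at multiples of MIC (MIC by CLSI M27-A3). Tubes shaken at 35°C with continuous drug. Sampled at 0–48 h, diluted 10-fold and plated on SDA; CFU counted after 48 h at 35°C. Run twice per isolate; means.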

Nakaseomyces glabratus [7] = assay: Increase in susceptibility to SDS in Candida glabrata isolate 3 assessed as cell wall damage at MIC after 1 hr relative to control; type: functional, organism-based; in short: as §1
Nakaseomyces glabratus [8] = assay: Increase in susceptibility to SDS in Candida glabrata isolate 3 assessed as cell wall damage at 16 times MIC after 1 hr relative to control; type: functional, organism-based; in short: as §1
Pichia kudriavzevii [9] = assay: Increase in susceptibility to calcofluor white in Candida krusei isolate ATCC 6258 assessed as cell wall damage at 4 times MIC after 1 hr relative to control; type: functional, organism-based
In short: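 Cells recovered 8 h after a 1-h drug exposure were grown to exponential phase in YPD with 1% glucose and adjusted to OD599 0.1. Undiluted and 10-fold serially diluted cultures were spotted onto YPD plates containing calcofluor white, then incubated at 30°C for 72 h. Growth compared with no-drug control cells; triplicate.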

Candida parapsilosis [10] = assay: Increase in susceptibility to SDS in Candida parapsilosis isolate A assessed as cell wall damage at 4 times MIC after 1 hr relative to control; type: functional, organism-based; in short: as §1
Candida parapsilosis [11] = assay: Fungicidal activity against Candida parapsilosis isolate A assessed as log reduction in bacterial count at MIC after 48 hrs by time-kill analysis; type: functional; settings: Lodderomyces parapsilosis
In short: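 Isolates subcultured twice on SDA, then suspended to 0.5 McFarland and diluted into RPMI 1640 (MOPS, pH 7.0) with or without anidulafungin, giving about 1 x 10^5 to 5 x 10^5 CFU/ml. Tubes were shaken at 35°C. Samples were taken at 0, 2, 4, 8, 12, 24 and 48 h, serially diluted 10-fold, plated on SDA, and CFU counted after 48 h at 35°C. Each isolate was run twice; mean values.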

Candida albicans [12] = assay: Increase in susceptibility to SDS in Candida albicans isolate 1 assessed as cell wall damage at 16 times MIC after 1 hr relative to control; type: functional, organism-based; in short: as §1
Candida albicans [13] = assay: Inhibition of Candida albicans isolate 1 adherence to human buccal epithelial cells at 4 times MIC after 1 hr by adherence assay relative to control; type: functional, Epithelial cell
In short: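 Candida collected 8 h after a 1-h 4x MIC pulse and washout were grown on SDA for 24 h at 35°C. Buccal epithelial cells were pooled from three donors and washed in PBS. Cells (1 x 10^5/ml) were mixed 1:1 by volume with Candida (1 x 10^6/ml) and shaken 1 h at 37°C. Mixtures were filtered, washed, and Gram-stained, and Candida were counted per 100 epithelial cells. Run in duplicate on ≥2 occasions; Student's t test against unexposed controls.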

Pichia kudriavzevii [14] = assay: Antifungal activity against Candida krusei by NCCLS M27A broth microdilution method; type: functional
Nakaseomyces glabratus [15] = assay: Increase in susceptibility to SDS in Candida glabrata isolate 1 assessed as cell wall damage at MIC after 1 hr relative to control; type: functional, organism-based; in short: as §1
Candida parapsilosis [16] = assay: Fungicidal activity against Candida parapsilosis isolate A assessed as log reduction in bacterial count at MIC after drug exposure for 1 hr followed by washout measured after 48 hrs in the absence of drug by PAFE study; type: functional; settings: Lodderomyces parapsilosis; in short: as §2
Candida parapsilosis [17] = assay: Fungicidal activity against Candida parapsilosis isolate S assessed as log reduction in bacterial count at 16 times MIC after drug exposure for 1 hr followed by washout measured after 48 hrs in the absence of drug by PAFE study; type: functional; settings: Lodderomyces parapsilosis; in short: as §2
Candida albicans [18] = assay: Fungicidal activity against Candida albicans ATCC 90028 assessed as log reduction in bacterial count at 4 times MIC after drug exposure for 1 hr followed by washout measured after 48 hrs in the absence of drug by PAFE study; type: functional
In short: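 Starting inoculum ~1 x 10^5 to 5 x 10^5 CFU/ml in MOPS-buffered RPMI 1640 (pH 7.0) with drug at multiples of the CLSI M27-A3 MIC. After 1 h at 35°C, cells washed and centrifuged three times at 1,400 x g for 10 min, then resuspended in warm drug-free RPMI. Shaken at 35°C and plated on SDA at 0–48 h; CFU counted after 48 h. Run twice per isolate; means.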

Q: CCCCCOc1ccc(-c2ccc(-c3ccc(C(=O)N[C@H]4C[C@@H](O)[C@@H](O)NC(=O)[C@@H]5[C@@H](O)[C@@H](C)CN5C(=O)[C@H]([C@@H](C)O)NC(=O)[C@H]([C@H](O)[C@@H](O)c5ccc(O)cc5)NC(=O)[C@@H]5C[C@@H](O)CN5C(=O)[C@H]([C@@H](C)O)NC4=O)cc3)cc2)cc1 [ANIDULAFUNGIN] ({pTerphenylCO(4''-OnC5H11)}-[Orn(4R-OH,5R-OH)]T[Hyp][hTyr(3S-OH,4S-OH)]T[Pro(3S-OH,4S-Me)]; lactam 1-C) was tested. Which MIC (Candida albicans [1]) did it give?
A: 0.03 µg/mL (≈ 0.0263 µM)

Q: And the Activity (Candida parapsilosis [2])?
A: Active

Q: What about the log reduction (Candida parapsilosis [3]) of the same molecule?
A: 0.81

Q: And the Time (Candida albicans [4])?
A: 8 h

Q: And the Activity (Candida parapsilosis [5])?
A: Active

Q: And the log reduction (Nakaseomyces glabratus [6])?
A: 1.8 log CFU/ml

Q: And the Activity (Nakaseomyces glabratus [7])?
A: Active

Q: What about the Activity (Nakaseomyces glabratus [8]) of the same molecule?
A: Active

Q: What about the Activity (Pichia kudriavzevii [9]) of the same molecule?
A: Active

Q: What about the Activity (Candida parapsilosis [10]) of the same molecule?
A: Active

Q: What about the log reduction (Candida parapsilosis [11]) of the same molecule?
A: 1.76 log CFU/ml

Q: What about the Activity (Candida albicans [12]) of the same molecule?
A: Active

Q: And the “inhibition (INH)” value (Candida albicans [13])?
A: 58%

Q: And the MIC90 (Pichia kudriavzevii [14])?
A: 0.06 µg/mL (≈ 0.0526 µM)

Q: And the Activity (Nakaseomyces glabratus [15])?
A: Active

Q: What about the log reduction (Candida parapsilosis [16]) of the same molecule?
A: 1.41

Q: What about the log reduction (Candida parapsilosis [17]) of the same molecule?
A: 3.05

Q: And the log reduction (Candida albicans [18])?
A: 1.89
